Most compounds without a hit are left out; they make up all but 6.8% or so of the library.
HEK293 NFkB inh: inhibitors of PMA/ionomycin-induced NF-kB reporter, primary screen, antigen receptor NF-kB inhibitor project, cell-based, HEK-293 luciferase reporter, luminescence. HEK-293 NF-kB luciferase reporter. AID 465, 2006. inhibition, % at 3 µM. 0.21% of 62,000 active;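 active = inhibition above the mean of all tested compounds plus 3 SD, cut at about 40% in these data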;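 also: 0% = stimulated DMSO wells and 100% = 10 µM reference inhibitor 5653914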
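System – HEK-293 cells with stable firefly luciferase reporter driven by four HIV NF-kB elements · Doses – one dose, 3 µM · Schedule – 1 h compound pre-incubation, 16 h PMA/ionomycin at 37 °C · Technique – luminescence from luciferase substrate reagent · Measure – percent inhibition normalized per plate to DMSO and reference-inhibitor controls · Replicates – tested once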
Cdc25B block: inhibitors of Cdc25B phosphatase catalytic domain, primary screen, biochemical, OMFP fluorescence; M-phase inducer phosphatase 2 (Homo sapiens), P30305; inhibition, %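 (compounds tested at 10 µM final in the well)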; 0.1% of 65,000 active; AID 368, 2006; recombinant Cdc25B, OMFP fluorescence Ex485/Em525; in the data active = inhibition above about 50%
M1 ag: M1 muscarinic receptor agonists, primary screen, CHO-M1 cells, Fluo-4 calcium, agonist mode. B-score at 10 µM. AID 626, 2007. Muscarinic acetylcholine receptor M1. 3% of 64,000 active. Fluo-4 calcium fluorescence; hits give high values;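 active = fluorescence rise, raw or as B-score row- and column-corrected plate score, outside the 99.7% band of its plate's samples, either direction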
DUSP1 inh: MKP-1 phosphatase inhibitors, primary screen, biochemical, in vitro | Dual specificity protein phosphatase 1 (Homo sapiens), P28562 | recombinant MKP-1, OMFP hydrolysis fluorescence | inhibition, %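 (compounds tested at a single concentration somewhere between 10 and 100 µM)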 | 0.15% of 65,000 active | AID 374, 2006;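 active = inhibition above about 50%, limit read from the data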;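 also: 0% = DMSO max control wells and 100% = wells with enzyme stopped by NaOH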
Target sequence (P28562 whole entry, looked up): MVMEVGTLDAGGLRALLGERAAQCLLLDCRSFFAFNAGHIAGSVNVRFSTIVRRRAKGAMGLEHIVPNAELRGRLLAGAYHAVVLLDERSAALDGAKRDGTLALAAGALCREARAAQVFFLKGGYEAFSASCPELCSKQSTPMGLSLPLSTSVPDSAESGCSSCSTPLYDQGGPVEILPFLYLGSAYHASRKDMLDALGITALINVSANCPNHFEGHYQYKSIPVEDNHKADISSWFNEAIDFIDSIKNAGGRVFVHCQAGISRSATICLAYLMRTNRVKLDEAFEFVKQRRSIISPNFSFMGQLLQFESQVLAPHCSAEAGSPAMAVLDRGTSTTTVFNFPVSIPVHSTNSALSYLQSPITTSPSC
M1 antagonist: antagonists of rat M1 muscarinic receptor. Muscarinic acetylcholine receptor M1 (Rattus norvegicus), P08482. CHO-M1 cells, Fluo-4 calcium, ACh EC80 antagonist mode; hits give low values. B-score at 10 µM. 3.4% of 64,000 active. AID 628, 2007;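 active = calcium fluorescence response, raw or row-and-column corrected B-score, differing from the plate sample mean either way at a set confidence level, mostly lower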
Her2 expr inh: inhibitors of Her2 protein expression, primary screen, SKBR-3 cells, AlphaScreen, 66K library; Receptor tyrosine-protein kinase erbB-2 (Homo sapiens), P04626; SKBR-3 HER2 protein level, 18-24 h; hits give low values; HER2 level % of control, % at 10 µM; 0.69% of 65,000 active;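 active = HER2 level under 5% of the carrier-only control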;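 also: 100% = DMSO carrier and 0% = 500 nM PU-H71 HSP90 inhibitor; lower value means stronger loss of Her2 protein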
M1 antag confirm: rat M1 muscarinic receptor antagonists, confirmation, CHO cells, Fluo-4 calcium, duplicate. shares compounds with M1 antagonist. ACh EC80 antagonism; hits give low values. calcium response (max-min fluorescence) at 10 µM. 43% of 1,700 active. AID 677, 2007;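 active = calcium response below the same-plate mean of wells given acetylcholine alone at its 80%-effect dose, minus 3 SD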;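 also: raw fluorescence intensity difference in arbitrary instrument units and not normalized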
mGluR4 antag: human mGluR4 response to M1 antagonist hits, M1 allosteric modulator project, cell-based, antagonist mode, secondary assay 1; 0.9% of 1,700 active; shares compounds with M1 antagonist; AID 678, 2007; CHO-mGluR4 calcium flux, Fluo-4 fluorescence, glutamate EC80; hits give low values; fluorescence response (max-min) at 10 µM;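 active = fluorescence response below the plate's average for near-maximal glutamate wells, less 3 SD of those wells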;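 also: raw unnormalized fluorescence span taken in the window right after glutamate addition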
* marks the source's active call; other numbers are inactive results; / = no result shown.

SMILES	HEK293 NFkB inh	Cdc25B block	M1 ag	DUSP1 inh	M1 antagonist	Her2 expr inh	M1 antag confirm	mGluR4 antag
CCNc1nc(NCC)nc(OCCNS(=O)(=O)c2cc(C)ccc2C)n1	10	8	-1.4	19	-1.7	68	/	/
CC(=O)c1sc2nc(=O)c(C)nn2c1C	8	-3	-0.34	5	0.058	86	/	/
CN1CCN(c2ccccc2NC(=O)Cc2cn(C)c3ccccc23)CC1	16	-14	0.21	6	-0.74*	83	522*	230
Cc1cc(C(=O)N(C)Cc2ccc(Br)cc2)no1	17	-11	-0.014	-7	-7.8*	143	647	241
COCCn1c(-c2cc(OC)c(OC)c(OC)c2)nc2oc3ccccc3c(=O)c2c1=O	-21	4	-0.018	15	-0.084	73	/	/
CSCC[C@H](NC(=O)OC(C)(C)C)c1nnc(SCC=C(C)C)o1	4	-13	-0.019	-20	1.3	85	/	/
Cc1nc2cc(NC(=O)COc3ccc(C#N)cc3)ccc2n1-c1ccccc1	4	-1	0.27	15	-0.92	97	/	/
CCN(CC(=O)NCCc1ccc(S(N)(=O)=O)cc1)Cc1nc2ccccc2c(=O)[nH]1	13	-5	0.03	0	-2*	96	636	238
CN(C(=O)CSc1nc(-c2ccc(F)cc2)cs1)C1CCS(=O)(=O)C1 (configuration not stated)	8	-13	-0.17	-8	-3.1*	104	407	210
O=C(C1CCCO1)N1CCC(O)(c2ccccc2)CC1 (configuration not stated)	13	9	0.9	0	-0.34	99	/	/
Cn1cc(C(=O)NCCN2CCN(c3ccccc3F)CC2)c2c3ccccc3n(C)c2c1=O	5	-12	-0.16	43	-4.3*	79	453	161
Cc1ccc(SCCC(=O)N2CCC(C(N)=O)CC2)cc1	-1	13	-0.11	5	0.23	73	/	/
CCOC(=O)C1=C(C)NC2=C(C(=O)CC(C)(C)C2)C1c1cccc(C)n1 (configuration not stated)	15	4	0.98	9	0.9	117	/	/
CN1CCN(CC(=O)n2c3c(c4ccccc42)CCCC3)CC1	8	-3	2.4	6	-2.9*	73	457*	285
O=C(CCCCCn1c(=O)[nH]c2ccccc2c1=O)NCCCN1CCN(c2ccccc2F)CC1	19	-12	0.31	-9	-3.5*	118	506	220
Cc1ccc(CN2CCN(CC(=O)N3CCc4ccccc4C3)C2=O)cc1	17	-2	-0.11	32	-0.16	84	/	/
Cn1c(=O)c2c(SCc3ccccn3)nc(C3CC3)nc2n(C)c1=O	10	-4	0.17	5	-0.27	68	/	/
COc1ccccc1N1CCN(C(=O)CCCn2c(=O)[nH]c3ccsc3c2=O)CC1	15	-8	-1.4	13	-4.2*	105	617	222
Cc1sc2nc3ccc(N4CCCCC4)nn3c(=O)c2c1C	13	1	3	8	-2.3*	78	619	222
CCS(=O)(=O)N1CCN(CC2CC3C=CC2C3)CC1 (configuration not stated)	/	-16	/	7	/	90	/	/
CCN(CC)S(=O)(=O)c1cccc2c(N(C)C)cccc12	/	15	0.21	-7	-0.71	51	/	/
CCCCn1c(N(CCOC(C)=O)C(C)=O)nc2ccccc21	14	-5	-0.2	8	1	91	/	/
Cc1ccc2occ(CN3CCN(c4ccccc4)CC3)c(=O)c2c1	9	-2	1.1	14	-3.4*	92	508*	223
COc1ccc(S(=O)(=O)NC(CC(=O)NCc2ccco2)c2ccco2)cc1 (configuration not stated)	15	0	0.51	0	0.19	101	/	/
CN(C(=O)c1ccc(NC(=O)c2cnccn2)cc1)C1CCCCC1	2	-8	-0.53	4	-0.042	96	/	/
SMILES	HEK293 NFkB inh	Cdc25B block	M1 ag	DUSP1 inh	M1 antagonist	Her2 expr inh	M1 antag confirm	mGluR4 antag
CC1=C(C(=O)Nc2ccccc2Cl)C(c2ccc(N(C)C)cc2)NC(=O)N1 (configuration not stated)	6	-3	-1	5	0.017	92	/	/
CC1CCCN(C(C(=O)Nc2ccc3c(c2)OCO3)c2ccccc2)C1 (configuration not stated)	19	4	0.16	2	-5*	84	479*	253
CCOCCn1c(SCc2ccccc2)nc2c1c(=O)[nH]c(=O)n2C	17	-14	0.15	2	-0.27	89	/	/
CCOC(=O)c1c(C)oc2ccc(O)c(CN(C)C)c12	12	-16	-0.009	-6	-1.3*	106	460	234
CCN(CC)CCOC(=O)C1(c2ccccc2)CCOCC1	12	-1	-0.94	-4	-15*	90	102*	237
CC(OC(=O)c1cc(=O)[nH]c2ccccc12)c1ccccc1 (configuration not stated)	1	-11	1	17	0.36	136	/	/
CCn1c(=O)cc(SCC(=O)NCCN2CCN(Cc3ccccc3)CC2)c2ccccc21	5	-8	1.3	26	-3.5*	76	499	224
Cc1nc2sccn2c(=O)c1CCN1CCC(=C(c2ccc(F)cc2)c2ccc(F)cc2)CC1	/	-6	-0.015	18	-5.1*	100	324*	292
COC(=O)[C@H](C)NC(=O)NCc1ccco1	7	1	-0.23	-24	-4.3*	118	680	260
CCOC(=O)c1ccc(N2C(=O)CC(N3CCN(C/C=C/c4ccccc4)CC3)C2=O)cc1 (configuration not stated)	2	-20	-2.1	1	-3.8*	95	494*	231
COc1ccc(CCn2c(SCC(=O)Nc3cc(C)on3)nc3ccsc3c2=O)cc1OC	13	-12	2.9	20	-1.7*	109	596	212
Cc1cc(C(=O)OCC(=O)Nc2ccc(F)cc2)c(C)o1	13	-1	0.43	8	1.4	120	/	/
